Measurements from ChEMBL document CHEMBL4819118, “Rational modification, synthesis and biological evaluation of N-substituted phthalazinone derivatives designed to target interleukine-15 protein” (Bioorg Med Chem, 2021).

How the values were obtained:
Interleukin-2 = Interleukin-2 (Homo sapiens, UniProt P60568); assay: Inhibition of IL2-induced STAT5 phosphorylation in human NK92 cells incubated for 30 mins followed by IL-2 stimulation and measured after 1 hr by alphascreen assay
Interleukin-15 [1] = molecular target: T1, Interleukin-15 (Homo sapiens, UniProt P40933); assay: Inhibition of IL-15-induced STAT5 phosphorylation in human NK92 cells incubated for 30 mins followed by IL-15 stimulation and measured after 1 hr by alphascreen assay
Interleukin-15 [2] = molecular target: T1, Interleukin-15; assay: Binding affinity to recombinant human IL-15 assessed as dissociation constant by SPR analysis
How it was run: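 IL-15 covalently immobilized on sensor chip; compounds flowed at increasing concentrations and binding monitored by surface plasmon resonance; Kd derived from direct interaction.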

T1 sequence (P40933 whole entry): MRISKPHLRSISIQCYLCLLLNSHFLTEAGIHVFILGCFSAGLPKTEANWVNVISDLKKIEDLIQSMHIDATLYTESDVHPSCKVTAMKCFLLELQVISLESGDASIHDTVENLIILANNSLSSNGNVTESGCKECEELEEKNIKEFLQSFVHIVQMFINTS
Chain of Interleukin-2 (P60568 whole entry): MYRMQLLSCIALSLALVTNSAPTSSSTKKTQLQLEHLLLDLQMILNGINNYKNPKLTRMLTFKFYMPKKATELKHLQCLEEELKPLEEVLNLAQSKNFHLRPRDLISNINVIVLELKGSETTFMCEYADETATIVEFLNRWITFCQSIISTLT

Compound	IC50 (Interleukin-2)	IC50 (Interleukin-15 [1])	Kd (Interleukin-15 [2]; read-out: Kd)	Kd (Interleukin-15 [2])
CN(C)CCCn1nc(Cc2nnc(SCCCCCCCC(=O)Nc3ccc(Cl)cc3Cl)n2C)c2ccccc2c1=O	> 30 µM	> 30 µM	–	–
Cn1c(Cc2nn(CCCO)c(=O)c3ccccc23)nnc1SCC(=O)Nc1ccc(Cl)cc1Cl	> 30 µM	–	–	–
Cn1c(Cc2nn(C)c(=O)c3ccccc23)nnc1SCCCCCCCC(=O)Nc1ccc(Cl)cc1Cl	0.35 µM	0.19 µM	1.3 µM	–
CCOC(CCn1c(Cc2nn(C)c(=O)c3ccccc23)nnc1SCC(=O)Nc1ccc(Cl)cc1Cl)OCC	> 30 µM	> 30 µM	–	–
Cn1c(Cc2nn(C)c(=O)c3ccccc23)nnc1SCC(=O)Nc1ccc(Cl)cc1Cl	7.7 µM	4.5 µM	–	–
Cn1c(Cc2nn(CCC=O)c(=O)c3ccccc23)nnc1SCCCCCCCC(=O)Nc1ccc(Cl)cc1Cl	21.9 µM	14.9 µM	7.8 µM	–
Cn1c(Cc2nn(CCC3OCCO3)c(=O)c3ccccc23)nnc1SCC(=O)Nc1ccc(Cl)cc1Cl	> 30 µM	–	–	–
Cn1nc(Cc2nnc(SCCCCCCCC(=O)Nc3ccc(Cl)cc3Cl)n2CCCO)c2ccccc2c1=O	> 30 µM	> 30 µM	–	–
Cn1c(Cc2nn(CCCO)c(=O)c3ccccc23)nnc1SCCCCCCCC(=O)Nc1ccc(Cl)cc1Cl	> 30 µM	> 30 µM	3.9 µM	–
Cn1c(Cc2nn(CCCO[Si](C)(C)C(C)(C)C)c(=O)c3ccccc23)nnc1SCCCCCCCC(=O)Nc1ccc(Cl)cc1Cl	> 30 µM	> 30 µM	–	–
CN(C)CCCn1c(Cc2nn(C)c(=O)c3ccccc23)nnc1SCCCCCCCC(=O)Nc1ccc(Cl)cc1Cl	> 30 µM	> 30 µM	–	–
Cn1c(Cc2nn(C)c(=O)c3ccccc23)nnc1SCCCCCCCC(=O)Nc1ccc(C(=O)c2ccccc2)cc1	0.08 µM	0.05 µM	3.5 µM	–
Cn1c(Cc2nn(CCC(=O)O)c(=O)c3ccccc23)nnc1SCC(=O)Nc1ccc(Cl)cc1Cl	> 30 µM	> 30 µM	–	–
Cn1nc(Cc2nnc(SCCCCCCCC(=O)Nc3ccc(Cl)cc3Cl)n2CCC(=O)O)c2ccccc2c1=O	14.3 µM	9.5 µM	–	–
Cn1nc(Cc2nnc(SCCCCCCCC(=O)Nc3ccc(Cl)cc3Cl)[nH]2)c2ccccc2c1=O	0.45 µM	0.28 µM	2.4 µM	–
Cn1c(Cc2nn(CCC=O)c(=O)c3ccccc23)nnc1SCC(=O)Nc1ccc(Cl)cc1Cl	> 30 µM	20 µM	–	–
CN(C)CCCn1nc(Cc2nnc(SCC(=O)Nc3ccc(Cl)cc3Cl)n2C)c2ccccc2c1=O	> 30 µM	> 30 µM	–	–
Cn1c(Cc2nn(CCC(=O)O)c(=O)c3ccccc23)nnc1SCCCCCCCC(=O)Nc1ccc(Cl)cc1Cl	–	> 30 µM	–	–
Cn1nc(Cc2nnc(SCCCCCCCC(=O)Nc3ccc(Cl)cc3Cl)n2CCCO[Si](C)(C)C(C)(C)C)c2ccccc2c1=O	> 30 µM	> 30 µM	–	–
Cn1nc(Cc2nnc(SCCCCCCCC(=O)Nc3ccc(Cl)cc3Cl)n2CCC=O)c2ccccc2c1=O	0.96 µM	0.71 µM	5.9 µM	–
Cn1nc(Cc2nnc(SCC(=O)Nc3ccc(Cl)cc3Cl)n2CCCO)c2ccccc2c1=O	> 30 µM	> 30 µM	–	–
Cn1c(Cc2n[nH]c(=O)c3ccccc23)nnc1SCCCCCCCC(=O)Nc1ccc(Cl)cc1Cl	> 30 µM	20 µM	–	Not Active
Cn1nc(Cc2nnc(SCC(=O)Nc3ccc(Cl)cc3Cl)n2CCC(=O)O)c2ccccc2c1=O	> 30 µM	> 30 µM	–	–
Cn1nc(Cc2nnc(SCC(=O)Nc3ccc(Cl)cc3Cl)n2CCC=O)c2ccccc2c1=O	8.6 µM	4.2 µM	–	–
